# ChEMBL document CHEMBL3808334, “Synthesis and in vitro evaluation of novel triazine analogues as anticancer agents and their interaction studies with bovine serum albumin” (Eur J Med Chem, 2016)
# Key:
# [1] = Growth inhibition of human OVCAR5 cells assessed as cell growth at 10^-8 M incubated for 48 hrs by sulforhodamine B assay; type: functional; details: OVCAR-5, 48 h, read-out: Activity
# [2] = Growth inhibition of human OVCAR3 cells assessed as cell growth at 10^-6 M incubated for 48 hrs by sulforhodamine B assay; type: functional; details: OVCAR-3, 48 h, read-out: Activity
# [3] = Growth inhibition of human MOLT4 cells assessed as cell growth at 10^-4 M incubated for 48 hrs by sulforhodamine B assay; type: functional; details: MOLT-4, 48 h, read-out: Activity
# Malme-3M [4] = experiment: Growth inhibition of human MALME-3M cells incubated for 48 hrs by sulforhodamine B assay; type: functional
# Procedure, shortened: (§1)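 Cells were plated at 5,000–40,000 per well according to doubling time and preincubated 24 h at 37 °C in 5% CO2; time-zero plates were then TCA-fixed. Five concentrations (10-fold or ½-log dilutions, DMSO stock) were incubated 48 h. Cells were TCA-fixed, stained with 0.4% SRB and read at 515 nm. GI50 was taken where [(Ti−Tz)/(C−Tz)]×100 = 50.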
# SN12C = experiment: Growth inhibition of human SN12C cells assessed as cell growth at 10^-6 M incubated for 48 hrs by sulforhodamine B assay; type: functional; details: read-out: Activity
# NCI-H322M [5] = experiment: Growth inhibition of human NCI-H322M cells assessed as cell growth at 10^-7 M incubated for 48 hrs by sulforhodamine B assay; type: functional; details: read-out: Activity
# [6] = Growth inhibition of human HL-60(TB) cells assessed as cell growth at 10^-4 M incubated for 48 hrs by sulforhodamine B assay; type: functional; details: HL-60, 48 h, read-out: Activity
# Procedure, shortened: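 Cells plated at 5,000–40,000/well according to doubling time and preincubated 24 h at 37 °C, 5% CO₂, with time-zero plates TCA-fixed. Drugs were kept as DMSO concentrates at 400× the top concentration and diluted in medium with 50 µg/ml gentamicin. Five 10-fold or ½-log dilutions were run for 48 h, followed by SRB staining and A515. Percent growth = (Ti−Tz)/(C−Tz)×100, or (Ti−Tz)/Tz×100 when Ti<Tz.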
# [7] = Growth inhibition of human HOP62 cells assessed as cell growth at 10 uM incubated for 48 hrs by sulforhodamine B assay; type: functional; details: HOP-62, 48 h, read-out: Activity
# [8] = Growth inhibition of human SF539 cells assessed as cell growth at 10^-8 M incubated for 48 hrs by sulforhodamine B assay; type: functional; details: SF-539, 48 h, read-out: Activity
# Malme-3M [9] = experiment: Growth inhibition of human MALME-3M cells assessed as cell growth at 10^-5 M incubated for 48 hrs by sulforhodamine B assay; type: functional; details: read-out: Activity
# [10] = Growth inhibition of human HCT116 cells assessed as cell growth at 10^-6 M incubated for 48 hrs by sulforhodamine B assay; type: functional; details: HCT-116, 48 h, read-out: Activity
# Procedure, shortened: (§2)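 Cells seeded at 5,000–40,000/well according to doubling time and preincubated 24 h at 37 °C, 5% CO2. Time-zero plates were TCA-fixed. DMSO concentrate was diluted in medium with 50 µg/ml gentamicin to give five concentrations (10-fold or ½ log steps), then exposed 48 h. Cells were TCA-fixed, stained with 0.4% SRB and read at 515 nm. Percent growth was taken against time-zero and control; GI50, TGI and LC50 derived.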
# [11] = Growth inhibition of human SKOV3 cells assessed as cell growth at 10^-8 M incubated for 48 hrs by sulforhodamine B assay; type: functional; details: SK-OV-3, 48 h, read-out: Activity
# [12] = Growth inhibition of human RPMI8226 cells assessed as cell growth at 10 uM incubated for 48 hrs by sulforhodamine B assay; type: functional; details: RPMI-8226, 48 h, read-out: Activity
# [13] = Growth inhibition of human HCT116 cells assessed as cell growth at 10^-4 M incubated for 48 hrs by sulforhodamine B assay; type: functional; details: HCT-116, 48 h, read-out: Activity; procedure, shortened: as §2
# [14] = Growth inhibition of human RPMI8226 cells assessed as cell growth at 10^-4 M incubated for 48 hrs by sulforhodamine B assay; type: functional; details: RPMI-8226, 48 h, read-out: Activity
# [15] = Growth inhibition of human SKOV3 cells assessed as cell growth at 10^-6 M incubated for 48 hrs by sulforhodamine B assay; type: functional; details: SK-OV-3, 48 h, read-out: Activity
# [16] = Growth inhibition of human HCT15 cells assessed as cell growth at 10^-4 M incubated for 48 hrs by sulforhodamine B assay; type: functional; details: HCT-15, 48 h, read-out: Activity; procedure, shortened: as §2
# NCI-H322M [17] = experiment: Growth inhibition of human NCI-H322M cells assessed as cell growth at 10^-6 M incubated for 48 hrs by sulforhodamine B assay; type: functional; details: read-out: Activity
# Albumin = Albumin (Bos taurus, UniProt P02769); experiment: Binding affinity to bovine serum albumin assessed as binding constant in emission spectra by Benesie-Hildebrand plot analysis; type: ADME; details: cattle, isolated protein
# Albumin, sequence (P02769 whole entry): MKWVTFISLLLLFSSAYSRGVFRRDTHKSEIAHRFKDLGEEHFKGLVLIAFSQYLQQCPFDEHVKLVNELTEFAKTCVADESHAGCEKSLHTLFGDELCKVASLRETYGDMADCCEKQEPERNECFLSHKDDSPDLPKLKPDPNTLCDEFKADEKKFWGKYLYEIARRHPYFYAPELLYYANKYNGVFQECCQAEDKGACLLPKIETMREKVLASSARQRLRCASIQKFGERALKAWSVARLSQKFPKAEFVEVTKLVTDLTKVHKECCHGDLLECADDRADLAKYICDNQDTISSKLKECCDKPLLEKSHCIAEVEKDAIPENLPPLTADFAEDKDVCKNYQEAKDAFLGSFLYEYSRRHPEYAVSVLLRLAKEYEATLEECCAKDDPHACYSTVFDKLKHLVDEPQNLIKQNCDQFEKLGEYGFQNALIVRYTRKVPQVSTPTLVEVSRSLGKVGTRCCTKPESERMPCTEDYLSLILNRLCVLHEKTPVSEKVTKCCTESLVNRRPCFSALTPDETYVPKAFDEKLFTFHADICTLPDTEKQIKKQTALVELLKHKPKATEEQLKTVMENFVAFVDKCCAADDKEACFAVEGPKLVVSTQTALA
# Procedure, shortened: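 BSA, 10 µM, in 0.1 M phosphate buffer pH 7.4, titrated with compound (0–20 µM per the figure; diluted from 10⁻³ mol L⁻¹ DMSO stocks). Run at 300 K in a 1 cm quartz cell. UV spectra taken 200–800 nm after 5 min equilibration; fluorescence excited at 280 nm, emission 351 nm, slit 10 nm. K is the intercept/slope ratio of a linear fit of 1/(A₀−A) or 1/(F₀−F) vs 1/[compound].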
# U-251 = experiment: Growth inhibition of human U251 cells assessed as cell growth at 10^-8 M incubated for 48 hrs by sulforhodamine B assay; type: functional; details: U-251, 48 h, read-out: Activity
# [18] = Growth inhibition of human HOP92 cells assessed as cell growth at 10 uM incubated for 48 hrs by sulforhodamine B assay; type: functional; details: HOP-92, 48 h, read-out: Activity
# [19] = Growth inhibition of human HCT15 cells assessed as cell growth at 10^-8 M incubated for 48 hrs by sulforhodamine B assay; type: functional; details: HCT-15, 48 h, read-out: Activity; procedure, shortened: as §2
# MDA-MB-468 = experiment: Growth inhibition of human MDA-MB-468 cells assessed as cell growth at 10 uM incubated for 48 hrs by sulforhodamine B assay; type: functional; details: MDA-MB-468, 48 h, read-out: Activity
# [20] = Growth inhibition of human non-small cell lung cancer cells incubated for 48 hrs by sulforhodamine B assay; type: functional; details: Cancer cell lines; for CC50: read-out: LC50 (the source's name)
# NCI-H322M [21] = experiment: Growth inhibition of human NCI-H322M cells incubated for 48 hrs by sulforhodamine B assay; type: functional; procedure, shortened: as §1
# [22] = Growth inhibition of human PC3 cells incubated for 48 hrs by sulforhodamine B assay; type: functional; details: PC-3, 48 h; procedure, shortened: as §1
# [23] = Growth inhibition of human SNB19 cells assessed as cell growth at 10 uM incubated for 48 hrs by sulforhodamine B assay; type: functional; details: SNB-19, 48 h, read-out: Activity
# [24] = read-out: LC50 (the source's name)
# [25] = read-out: pLC50 (the source's name) (converted)
smiles,measurement,setting,value
Clc1ccc(-c2nc(Nc3ccc(-c4nc5ccccc5[nH]4)cc3)nc(N3CCOCC3)n2)cc1,growth at 0.01 µM,[1],97%
same,growth at 1 µM,[2],15%
same,growth at 100 µM,[3],-41%
same,GI50,Malme-3M [4]; read-out: GI50,2.1 µM
same,TGI,Malme-3M [4]; read-out: TGI,3.86 µM
same,GI50,Malme-3M [4]; read-out: pGI50 (converted),2.09 µM
same,TGI,Malme-3M [4]; read-out: pTGI (converted),3.89 µM
same,growth at 1 µM,SN12C,47%
same,growth at 0.1 µM,NCI-H322M [5],94%
same,growth at 100 µM,[6],-45%
same,growth at 10 µM,[7],-73.9%
same,growth at 0.01 µM,[8],98%
same,growth at 10 µM,Malme-3M [9],-78%
same,growth at 1 µM,[10],-80%
same,growth at 0.01 µM,[11],101%
same,growth at 10 µM,[12],-73.4%
same,growth at 100 µM,[13],-34%
same,growth at 100 µM,[14],-27%
same,growth at 1 µM,[15],102%
same,growth at 100 µM,[16],-10%
same,growth at 1 µM,NCI-H322M [17],2%
same,K,Albumin,4.2 ×10⁷ /M
same,growth at 0.01 µM,U-251,99%
same,growth at 10 µM,[18],-72.1%
same,growth at 0.01 µM,[19],96%
same,growth at 10 µM,MDA-MB-468,-84%
same,GI50,[20],1.15 µM
same,TGI,[20],2.59 µM
same,CC50,[20],5.58 µM
same,GI50,NCI-H322M [21]; read-out: GI50,0.303 µM
same,TGI,NCI-H322M [21]; read-out: TGI,1.07 µM
same,GI50,NCI-H322M [21]; read-out: pGI50 (converted),0.302 µM
same,TGI,NCI-H322M [21]; read-out: pTGI (converted),1.07 µM
same,GI50,[22]; read-out: GI50,0.376 µM
same,TGI,[22]; read-out: TGI,1.33 µM
same,GI50,[22]; read-out: pGI50 (converted),0.38 µM
same,TGI,[22]; read-out: pTGI (converted),1.32 µM
same,growth at 10 µM,[23],-81.2%
c1ccc2[nH]c(-c3ccc(Nc4nc(N5CCCCC5)nc(N5CCOCC5)n4)cc3)nc2c1,growth at 0.01 µM,[1],101%
same,growth at 1 µM,[2],96%
same,growth at 100 µM,[3],-34%
same,GI50,Malme-3M [4]; read-out: GI50,1.87 µM
same,CC50,Malme-3M [4]; [24],6.81 µM
same,TGI,Malme-3M [4]; read-out: TGI,3.57 µM
same,GI50,Malme-3M [4]; read-out: pGI50 (converted),1.86 µM
same,CC50,Malme-3M [4]; [25],6.76 µM
same,TGI,Malme-3M [4]; read-out: pTGI (converted),3.55 µM
same,growth at 1 µM,SN12C,100%
same,growth at 0.1 µM,NCI-H322M [5],97%
same,growth at 100 µM,[6],-22%
same,growth at 10 µM,[7],-45.2%
same,growth at 0.01 µM,[8],99%
same,growth at 10 µM,Malme-3M [9],-80%
same,growth at 1 µM,[10],95%
same,growth at 0.01 µM,[11],97%
same,growth at 10 µM,[12],2.47%
same,growth at 100 µM,[13],-75%
same,growth at 100 µM,[14],-24%
same,growth at 1 µM,[15],102%
same,growth at 100 µM,[16],-22%
same,growth at 1 µM,NCI-H322M [17],93%
same,K,Albumin,5.7 ×10⁴ /M
same,growth at 0.01 µM,U-251,99%
same,growth at 10 µM,[18],43.4%
same,growth at 0.01 µM,[19],95%
same,growth at 10 µM,MDA-MB-468,-3.66%
same,GI50,[20],2.85 µM
same,TGI,[20],9.66 µM
same,CC50,[20],9.54 µM
same,GI50,NCI-H322M [21]; read-out: GI50,4.72 µM
same,CC50,NCI-H322M [21]; [24],> 100 µM
same,TGI,NCI-H322M [21]; read-out: TGI,> 100 µM
same,GI50,NCI-H322M [21]; read-out: pGI50 (converted),4.68 µM
same,CC50,NCI-H322M [21]; [25],> 100 µM
same,TGI,NCI-H322M [21]; read-out: pTGI (converted),> 100 µM
same,GI50,[22]; read-out: GI50,3.05 µM
same,CC50,[22]; [24],> 100 µM
same,TGI,[22]; read-out: TGI,9.13 µM
same,GI50,[22]; read-out: pGI50 (converted),3.02 µM
same,CC50,[22]; [25],> 100 µM
same,TGI,[22]; read-out: pTGI (converted),9.12 µM
same,growth at 10 µM,[23],10.4%
